Here are results for 12 compounds from ChEMBL document CHEMBL1127730, “Bicyclic hydantoins with a bridgehead nitrogen. Comparison of anticonvulsant activities with binding to the neuronal voltage-dependent sodium channel” (J Med Chem, 1994).

Calls of active or inactive are those of the source. No cut-off for these calls is given here.

Data set [1] is described as follows: Partition coefficient (logP). It is filed as physicochemical. The note with it: octanol/water. The method in brief:
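Calculated rather than measured: the parent-structure log P value is summed with π contributions for the substituents. Both sets of constants come from published tables.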

The target of data set [2] is Sodium channel alpha subunits; brain (Types I, II, III) (Rattus norvegicus, UniProt P04775+P04774+P08104). Kind of data set: Inhibition of binding to sodium channel of rat cerebral cortex. The data set is classed as tissue-based. In a few lines: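 Rat cerebral cortex synaptosomes (~1 mg protein) incubated 40 min at 25 °C with 10 nM [3H]BTX-B, 50 μg/mL scorpion venom and test compound at seven concentrations. Filtration, ice-cold buffer washes, scintillation counting. Nonspecific binding defined with 300 μM veratridine. Triplicate runs with 40 μM DPH control tube. IC50 by Probit analysis, excluding doses giving <10% or >90% inhibition.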

In data set [3] the test system is Mus musculus. Kind of data set: Number of animals protected or toxic compared to number tested in subcutaneous administration in mice; 1/1. It is filed as functional. In a few lines:
(§1)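 Mice dosed ip and tested 30 min later. Phase I screen is qualitative: maximal electroshock and subcutaneous metrazol (scMet) seizure tests, plus a rotorod test for neurotoxicity. Reported as the best active dose in mg/kg, with animals protected (or toxic) over the number tested. Run by the NINDS Antiepileptic Drug Development Program.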

For data set [4], the system named is Mus musculus. Kind of data set: Anticonvulsant activity was measured as inhibition of convulsions by maximal electric shock (MES) method in Phase-I by intraperitoneal administration in mice. The data set is classed as functional. The method in brief:
as §1

Data set [5] relates to Mus musculus. Kind of data set: Anticonvulsant activity was measured as inhibition of convulsions by rotarod test in Phase-I by intraperitoneal administration in mice. It is filed as functional. In a few lines: as §1
Data set [6] has as its system Mus musculus. Kind of data set: Anticonvulsant activity was measured as inhibition of convulsions by subcutaneous administration in mice. The data set is classed as functional. In a few lines: as §1
The subject of data set [7] is Mus musculus. Kind of data set: Number of animals protected or toxic compared to number tested rotarod test in Phase-I by intraperitoneal administration in mice; 4/4. The data set is classed as functional. The method in brief: as §1
For data set [8], the system named is Mus musculus. Kind of data set: Number of animals protected or toxic compared to number tested in subcutaneous administration in mice; 4/4. The data set is classed as functional. In a few lines: as §1
Data set [9] concerns Mus musculus. Kind of data set: Number of animals protected or toxic compared to number tested maximal electric shock (MES) method in Phase-I by intraperitoneal administration in mice; 1/1. The data set is classed as functional. In a few lines: as §1
In data set [10] the test system is Mus musculus. Kind of data set: Anticonvulsant activity was measured by maximal electric shock (MES) method in Phase -II by intraperitoneal administration in mice. The data set is classed as functional. The note with it: ip. The method in brief:
(§2)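 Phase II quantification in mice dosed ip: ED50 against maximal electroshock seizures and rotorod neurotoxic TD50, both in mg/kg. The 95% confidence intervals are given in brackets. Run by the NINDS Antiepileptic Drug Development Program.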

Data set [11] concerns Mus musculus. Kind of data set: Time taken for measure Anticonvulsant activity in Phase -II by intraperitoneal administration in mice. The data set is classed as functional.
Data set [12] concerns Mus musculus. Kind of data set: Anticonvulsant activity was measured by rotarod test in Phase -II by intraperitoneal administration in mice. The data set is classed as functional. Conditions: ip. The method in brief:
as §2
Background: The rotarod test checks motor coordination on a turning rod.

Data set [13] deals with Mus musculus. Kind of data set: Number of animals protected or toxic compared to number tested maximal electric shock (MES) method in Phase-I by intraperitoneal administration in mice; 3/3. It is filed as functional. In a few lines: as §1
Data set [14] has as its system Mus musculus. Kind of data set: Number of animals protected or toxic compared to number tested rotarod test in Phase-I by intraperitoneal administration in mice; 1/4. It is filed as functional. In a few lines:
as §1

Data set [15] has as its system Mus musculus. Kind of data set: Number of animals protected or toxic compared to number tested rotarod test in Phase-I by intraperitoneal administration in mice; 8/8. It is filed as functional, organism-based. In a few lines:
as §1

Data set [16] concerns Mus musculus. Kind of data set: Number of animals protected or toxic compared to number tested in subcutaneous administration in mice; 3/4. It is filed as functional, organism-based. The method in brief: as §1
Data set [17] deals with Mus musculus. Kind of data set: Number of animals protected or toxic compared to number tested maximal electric shock (MES) method in Phase-I by intraperitoneal administration in mice; 1/3. The data set is classed as functional. In a few lines:
as §1

The logP is the decadic logarithm of the partition coefficient of the neutral form, usually between octanol and water. The IC50 is the midpoint of a concentration-inhibition curve. A lower IC50 goes with higher potency. Regarding `CCCCC1(c2ccccc2)NC(=O)N(C)C1=O` (stereo not drawn), the logP in [1] came out at 3.01. In addition, the IC50 in data set [2] turned out to be 285 µM.
For `O=C1O[C@@]2(c3ccccc3)CCCCN1C2=O`, in data set [1], the logP stood at 2.65. The Activity is 1 with Mus musculus [3], above 300 mg/kg with Mus musculus [4], above 300 mg/kg in the data set with Mus musculus [5] and 300 mg/kg in the data set on Mus musculus [6].
The term ED50 denotes the dose that gives a 50% effect, or the effect in half of the subjects. Low readings indicate greater potency, high ones weaker potency. As a reminder, the TD50 is the 50% point of the dose-response relation for the toxic effect studied. Low values mean harm at a small dose, high ones harm only at a large dose. `CCCC1(c2ccccc2)NC(=O)NC1=O` (stereo not drawn) gave a logP in data set [1] of 1.96. Also, the Activity with Mus musculus [7] amounted to 4; in the data set with Mus musculus [8], 4; in the data set on Mus musculus [9], 1; in the data set with Mus musculus [4] it was 30 mg/kg; in the data set on Mus musculus [5] it was 100 mg/kg; with Mus musculus [6], 100 mg/kg. In addition, the ED50 in the data set on Mus musculus [10] came out at 25 mg/kg. In the data set on Mus musculus [11], this compound returned a Time of 1 h. In addition, the TD50 in the data set with Mus musculus [12] was 85 mg/kg. In data set [2], the IC50 stood at 162 µM.
With `O=C1NC2(c3ccccc3)CCCCCN1C2=O` (stereo not drawn), the log partition coefficient (logP) in data set [1] was 2.51. Besides, the Activity was 4 in the data set on Mus musculus [7]; 3 with Mus musculus [13]; 100 mg/kg with Mus musculus [4]; 300 mg/kg in the data set on Mus musculus [5]; above 300 mg/kg in the data set on Mus musculus [6]. Moreover, the ED50 with Mus musculus [10] is 86 mg/kg. The compound further showed a Time in the data set with Mus musculus [11] of 0.25 h. Also, in the data set with Mus musculus [12], the TD50 was 124 mg/kg. In data set [2], this compound showed an IC50 of 427 µM.
`CCCCC1(c2ccccc2)NC(=O)NC1=O` (stereo not drawn) had a logP in [1] of 2.46. The IC50 in [2] was 103 µM.
For `CCCCCC1(c2ccccc2)NC(=O)NC1=O` (stereo not drawn) the same measures were 2.96 and 39 µM.
Compound `CN1C(=O)OC(C)(C)C1=O` [TRIMETHADIONE] had a logP in data set [1] of -0.37. The compound further came in with a Time in the data set with Mus musculus [11] of 1 h. In the data set on Mus musculus [12], this compound displayed a TD50 of 810 mg/kg. For the same compound, the half-inhibitory concentration (IC50) in [2] is above 1000 µM.
Regarding `CCC1(c2ccccc2)OC(=O)N(C)C1=O` (stereo not drawn), the logP in data set [1] amounted to 2.65. For the same compound, the Activity in the data set on Mus musculus [3] amounted to 1; in the data set with Mus musculus [9] it was 1; in the data set on Mus musculus [4], 300 mg/kg; with Mus musculus [5] it was 300 mg/kg; in the data set on Mus musculus [6] it was 30 mg/kg; in the data set on Mus musculus [14], 1. For the same compound, in the data set with Mus musculus [11], the Time came out at 0.5 h. Moreover, in the data set with Mus musculus [12], the TD50 worked out at 504 mg/kg.
For `O=C1NC(=O)C(c2ccccc2)(c2ccccc2)N1` [PHENYTOIN], the logP in data set [1] was 2.46. Moreover, the ED50 in the data set with Mus musculus [10] came to 10 mg/kg. Moreover, the Time in the data set with Mus musculus [11] amounted to 2 h.
`O=C1OC2(c3ccccc3)CCCCCN1C2=O` (stereo not drawn) yielded a logP in data set [1] of 3.05. Moreover, the outcome in the data set on Mus musculus [15] and in the data set on Mus musculus [3] was Active. Besides, the Activity with Mus musculus [13] was determined as 3; with Mus musculus [4], 100 mg/kg; in the data set on Mus musculus [5] it was 100 mg/kg; in the data set with Mus musculus [6], 100 mg/kg. It took a dose of 66 mg/kg to reach the 50% effect level in the data set with Mus musculus [10] (ED50). For the same compound, the Time in the data set with Mus musculus [11] was found to be 0.25 h. The TD50 in the data set on Mus musculus [12] turned out to be 147 mg/kg. The same compound returned an IC50 in data set [2] of 160 µM.
Consider `O=C1NC2(c3ccccc3)CCCCN1C2=O` (stereo not drawn), for which the logP in [1] amounted to 2.01. In the data set on Mus musculus [7], the result was Active. Moreover, the Activity result is “Weak activity” with Mus musculus [16]; 3 in the data set with Mus musculus [13]; 100 mg/kg with Mus musculus [4]; 300 mg/kg with Mus musculus [5]; 100 mg/kg with Mus musculus [6]. In data set [2], this compound returned an IC50 of 700 µM.
On to `NC(=O)C1(c2ccccc2)CCCCCNC1=O` (stereo not drawn), for which the Activity worked out at 4 in the data set on Mus musculus [7]; 4 in the data set on Mus musculus [8]; 1 with Mus musculus [17]; 100 mg/kg with Mus musculus [4]; 300 mg/kg with Mus musculus [5]; 300 mg/kg in the data set on Mus musculus [6].
